Activity calls are given as the source filed them. The rule behind the calls is not given here.
Columns and labels:
[1] = Cytotoxicity against mouse N13 cells assessed as cell viability at 0.36 uM incubated for 24 hrs by MTT assay relative to control; type: functional; conditions: read-out: Activity
How it was run: (§1)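 MTT assay (mitochondrial activity). Cells grown at 37 °C, humidified 5% CO2: N13 in RPMI, F98 in DMEM.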

F98 [2] = experiment: Cytotoxicity against rat F98 cells assessed as cell growth inhibition incubated for 24 hrs by MTT assay; type: functional, cell-based; conditions: F98, 24 h; how it was run: as §1
[3] = Cytotoxicity against mouse N13 cells assessed as cell growth inhibition incubated for 24 hrs by MTT assay; type: functional, cell-based; conditions: N13, 24 h; how it was run: as §1
F98 [4] = experiment: Cytotoxicity against rat F98 cells assessed as cell viability at 0.36 uM incubated for 24 hrs by MTT assay relative to control; type: functional; conditions: read-out: Activity; how it was run: as §1
[5] = Cytotoxicity against mouse N13 cells assessed as cell viability at 0.31 uM incubated for 24 hrs by MTT assay relative to control; type: functional; conditions: read-out: Activity; how it was run: as §1
F98 [6] = experiment: Cytotoxicity against rat F98 cells assessed as cell viability at 0.31 uM incubated for 24 hrs by MTT assay relative to control; type: functional; conditions: read-out: Activity; how it was run: as §1
[7] = Cytotoxicity against mouse N13 cells assessed as cell viability at 0.4 uM incubated for 24 hrs by MTT assay relative to control; type: functional; conditions: read-out: Activity; how it was run: as §1
F98 [8] = experiment: Cytotoxicity against rat F98 cells assessed as cell viability at 0.4 uM incubated for 24 hrs by MTT assay relative to control; type: functional; conditions: read-out: Activity; how it was run: as §1
N13 [9] = experiment: Induction of apoptosis in mouse N13 cells assessed as accumulation at sub G0/G1 phase at 100 ug/ml incubated for 24 hrs by flow cytometry; type: functional, cell-based; conditions: dose 100.0 µg/ml
How it was run: (§2)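 N13 or F98 cells exposed to 100 µg/mL for 24 h, untreated cells as controls. DNA content measured by flow cytometry. The fraction in the sub-G0/1 region taken as apoptotic cells.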

[10] = Toxicity in rat assessed as brain injury administered locally in caudate nucleus of brain measured after 30 days by MRI analysis; type: tissue-based; conditions: in vivo, other, 720 h, route it, time 30 day
How it was run: (§3)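 Non-tumor-bearing rats given a local injection into the caudate nucleus; PBS injected at the same site as control. Brain injury checked by in vivo MRI up to 30 days. Animals watched for external signs of pain or suffering. Survival monitored for 30 days.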

F98 [11] = experiment: Cytotoxicity in rat F98 cells co-cultured with CM-Dil-labeled mouse N13 cells assessed as decrease in number of rat F98 cells measured after 24 hrs by bright-field microscopy; type: functional, cell-based; conditions: dose <= 100.0 µg/ml
How it was run: (§4)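 Co-culture. N13 cells pre-labelled with the red membrane dye CM-DiI, then seeded together with F98 cells. Cells exposed to 0, 10 or 100 µg/mL for 24 h. Brightfield and fluorescence images taken on a high-content imager. Cell types separated by automatic segmentation on morphology (N13 rounded, F98 elongated) plus label. Cell counts and percentages of each type reported.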

F98 [12] = experiment: Antitumor activity against rat F98 cells xenografted in Fisher rat assessed as average tumor volume at 5 mg/kg, IT measured after 5 days by MRI analysis; type: functional; conditions: time 5 day
[13] = Toxicity in rat assessed as signs of pain administered locally in caudate nucleus of brain measured after 30 days; type: tissue-based; conditions: in vivo, other, 720 h, route it, time 30 day; how it was run: as §3
F98 [14] = experiment: Antitumor activity against rat F98 cells xenografted in Fisher rat assessed as average tumor volume at 5 mg/kg, IT measured after 2 days by MRI analysis (reference value: 845 mm^3); type: functional; conditions: time 2 day
[15] = Toxicity in rat assessed as survival rate administered locally in caudate nucleus of brain measured after 30 days relative to control; type: tissue-based; conditions: in vivo, route it, time 30 day
How it was run: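 Non-tumor-bearing rats received compound by local injection into the caudate nucleus, with PBS injected into the same region as control. Brains were imaged by in vivo MRI (9.4 T) before and 30 days after injection. Animals were watched for signs of pain, and survival over 30 days was plotted as Kaplan-Meier.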

[16] = Toxicity in rat assessed as signs of suffering administered locally in caudate nucleus of brain measured after 30 days; type: tissue-based; conditions: in vivo, other, 720 h, route it, time 30 day; how it was run: as §3
[17] = Toxicity in Fisher rat xenografted with rat F98 cells assessed as animal survival at 5 mg/kg, IT measured for 5 days; type: organism-based; conditions: in vivo, other, 120 h, time 5 day
How it was run: (§5)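 F98 glioma cells implanted in rats per an earlier protocol. Tumor volume followed by T₂-weighted MRI (9.4 T, turbo-RARE, TE 33 ms, TR 2500 ms) on days 3, 5, 8, 10, 12 and 15. On day 10 (mean tumor about 325 mm³), compound in PBS was given intratumorally at 5 mg/kg; PBS alone was the control. Survival was plotted as Kaplan-Meier.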

[18] = Toxicity in Fisher rat xenografted with rat F98 cells assessed as animal survival at 5 mg/kg, IT measured for 16 days; type: organism-based; conditions: in vivo, other, 384 h, time 16 day; how it was run: as §5
N13 [19] = experiment: Cytotoxicity in CM-Dil-labeled mouse N13 cells co-cultured with rat F98 cells assessed as increase in number of mouse N13 cells upto 100 ug/ml measured after 24 hrs by bright-field microscopy; type: functional, cell-based; conditions: dose <= 100.0 µg/ml; how it was run: as §4
F98 [20] = experiment: Antitumor activity against rat F98 cells xenografted in Fisher rat assessed as necrotic/apoptotic tumor cells at 5 mg/kg, IT measured after 2 days by MRI analysis; type: functional, organism-based; conditions: time 2.0 day
F98 [21] = experiment: Induction of apoptosis in rat F98 cells assessed as accumulation at sub G0/G1 phase at 100 ug/ml incubated for 24 hrs by flow cytometry relative to control; type: functional; conditions: dose 100 µg/ml; how it was run: as §2
F98 [22] = experiment: Cytotoxicity against rat F98 cells assessed as cell viability at 0.34 uM incubated for 24 hrs by MTT assay relative to control; type: functional; conditions: read-out: Activity; how it was run: as §1
[23] = Cytotoxicity against mouse N13 cells assessed as cell viability at 0.34 uM incubated for 24 hrs by MTT assay relative to control; type: functional; conditions: read-out: Activity; how it was run: as §1
[24] = Cytotoxicity against mouse N13 cells assessed as cell viability at 0.5 uM incubated for 24 hrs by MTT assay relative to control; type: functional; conditions: read-out: Activity; how it was run: as §1
F98 [25] = experiment: Cytotoxicity against rat F98 cells assessed as cell viability at 0.5 uM incubated for 24 hrs by MTT assay relative to control; type: functional; conditions: read-out: Activity; how it was run: as §1
[26] = Cytotoxicity against mouse N13 cells assessed as cell viability at 0.28 uM incubated for 24 hrs by MTT assay relative to control; type: functional; conditions: read-out: Activity; how it was run: as §1
F98 [27] = experiment: Cytotoxicity against rat F98 cells assessed as cell viability at 0.28 uM incubated for 24 hrs by MTT assay relative to control; type: functional; conditions: read-out: Activity; how it was run: as §1

Work on `CCOC(=O)C[C@H](N)c1ccc(OC)cc1O` yielded a viability at 0.36 µM [1] of 55%, an IC50 (F98 [2]) of 470 µM and an IC50 [3] of 340 µM. For the same compound, the viability at 0.36 µM (F98 [4]) was 45%.

In the case of `CCOC(=O)C[C@H](N)c1cc(Br)ccc1O`, the IC50 (F98 [2]) is reported as 210 µM, the IC50 [3] is reported as 500 µM and the viability at 0.31 µM [5] is reported as 40%. The viability at 0.31 µM (F98 [6]) was 60%.

Work on `CCOC(=O)C[C@@H](N)c1ccccc1O` yielded a viability at 0.4 µM [7] of 40%, an IC50 (F98 [2]) of 780 µM and an IC50 [3] of 450 µM. For the same compound, the viability at 0.4 µM (F98 [8]) was 35%.

With `CCOC(=O)C[C@H](N)c1ccccc1O.Cl` the viability at 0.4 µM [7] was 0%, the Activity (N13 [9]) was “inactive” and the IC50 (F98 [2]) was 140 µM. For the same compound, the Activity [10] was “Non-Toxic”, the Activity (F98 [11]) was “Dose-Dependent Effect” and the Activity (F98 [12]) was 815 mm3. For the same compound, the Activity [13] was “Non-Toxic”, the Activity (F98 [14]) was 370 mm3 and the survival at 720 h [15] was 100%. The Activity [16] was “Non-Toxic”, the Activity [17] was “Non-Toxic” and the Activity [18] was “Non-Toxic”. The viability at 0.4 µM (F98 [8]) was 60%, the Activity (N13 [19]) was “Active” and the Activity (F98 [20]) was “Active”. It also gave an Activity (F98 [21]) of 42%.

Work on `CCOC(=O)C[C@H](N)c1cc([N+](=O)[O-])ccc1O` yielded an IC50 (F98 [2]) of 1140 µM, a viability at 0.34 µM (F98 [22]) of 20% and an IC50 [3] of 660 µM. The viability at 0.34 µM [23] was 30%.

With `CCOC(=O)C[C@H](N)c1cc(OC)ccc1O` the viability at 0.36 µM [1] was 70%, the IC50 [3] was 40 µM and the viability at 0.36 µM (F98 [4]) was 5%.

`N[C@H]1CC(=O)Oc2ccccc21` showed an IC50 (F98 [2]) of 480 µM, an IC50 [3] of 1570 µM and a viability at 0.5 µM [24] of 15%. For the same compound, the viability at 0.5 µM (F98 [25]) was 55%.

In the case of `CCOC(=O)C[C@H](N)c1cc(Br)cc(OC)c1O`, the IC50 (F98 [2]) is reported as 170 µM, the IC50 [3] is reported as 220 µM and the viability at 0.28 µM [26] is reported as 60%. The viability at 0.28 µM (F98 [27]) was 60%.

Reference: ChEMBL document CHEMBL5352420, “Enantioselective synthesis of 4-amino-3,4-dihydrocoumarins and their non-cyclic hydroxyester precursors: Biological evaluation for the treatment of glioblastoma multiforme” (Eur J Med Chem, 2022)
